Measured values reported in ChEMBL document CHEMBL4130601, “Oxygenated N-Acyl Alanine Methyl Esters (NAMEs) from the Marine Bacterium Roseovarius tolerans EL-164” (2018).
Converted amounts (≈) assume the structure as drawn. The source made the active and inactive calls. The rule behind the calls is not given here.

Tests used:
Pseudomonas putida [1] = assay: Induction of N-acyl-homoserinlactone-related quorum sensing activity in Pseudomonas putida F117 measured up to 5.5 hrs by fluorescence assay
In short: (§1)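 The sensor strain P. putida F117 (pKRC12) was grown overnight in Luria−Bertani medium with gentamycin (20 μg/mL) at 30 °C, shaking at 160 rpm. Test samples were added at different concentrations.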

Mucor hiemalis = assay: Antibacterial activity against Mucor hiemalis DSM 2656 after 16 to 20 hrs by microdilution method; assay type: functional
In short: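 The fungus, in mid-log phase, was diluted to about 5 × 10⁵ to 5 × 10⁶ cfu/mL final in Myc medium (1% phytone peptone, 1% glucose, 50 mM HEPES, pH 7.0). Samples were serially diluted from 2 mg/mL stocks. Growth was 16−20 h at 30 or 37 °C. MIC was taken as the lowest concentration with no visible growth.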

Pseudomonas putida [2] = assay: Inhibition of N-acyl-homoserinlactone-related quorum sensing activity in Pseudomonas putida F117 at 5 uM measured up to 5.5 hrs by fluorescence assay; in short: as §1
Escherichia coli = assay: Antibacterial activity against TolC-deficient Escherichia coli after 16 to 20 hrs by microdilution method; assay type: functional
In short: (§2)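 Samples were serially diluted from 2 mg/mL stocks and the cells added. Growth was 16−20 h at the optimal temperature (30 or 37 °C). MIC was taken as the lowest concentration with no visible growth.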

Staphylococcus aureus = assay: Antibacterial activity against Staphylococcus aureus Newman after 16 to 20 hrs by microdilution method; assay type: functional; in short: as §2
Micrococcus luteus = assay: Antibacterial activity against Micrococcus luteus DSM 1790 after 16 to 20 hrs by microdilution method; assay type: functional; in short: as §2
Bacillus subtilis = assay: Antibacterial activity against Bacillus subtilis DSM 10 after 16 to 20 hrs by microdilution method; assay type: functional; in short: as §2
Staphylococcus carnosus = assay: Antibacterial activity against Staphylococcus carnosus DSM 20501 after 16 to 20 hrs by microdilution method; assay type: functional; in short: as §2

For COC(=O)[C@H](C)NC(=O)CCCCCCC/C=C\CCCCCCO, which Activity (Pseudomonas putida [1]) is on record?
Its Activity is “inactive”.

What about the MIC (Mucor hiemalis) of the same compound?
Its MIC is 32 to 64 µg/mL (≈ 90 to 180 µM).

What about the inhibition (Pseudomonas putida [2]) of the same compound?
The inhibition was “inactive”.

And the MIC (Escherichia coli)?
The MIC was 8 to 16 µg/mL (≈ 22.5 to 45 µM).

What about the MIC (Staphylococcus aureus) of the same compound?
Its MIC is 32 to 64 µg/mL (≈ 90 to 180 µM).

And the MIC (Micrococcus luteus)?
The MIC was 32 to 64 µg/mL (≈ 90 to 180 µM).

How did the Activity (Pseudomonas putida [1]) turn out when CCCCCC/C=C\CCCCCCCC(=O)N[C@@H](C)C(=O)OC was run?
The Activity was “inactive”.

And the inhibition (Pseudomonas putida [2])?
Its inhibition is “inactive”.

How did the MIC (Bacillus subtilis) turn out when CCCCCC/C=C\CCCCCC(O)CC(=O)N[C@@H](C)C(=O)OC (stereo partly specified) was run?
The MIC was 128 µg/mL (≈ 360 µM).

What about the MIC (Staphylococcus carnosus) of the same compound?
The MIC was 16 µg/mL (≈ 45 µM).

And the MIC (Escherichia coli)?
Its MIC is 16 µg/mL (≈ 45 µM).

What about the MIC (Micrococcus luteus) of the same compound?
Its MIC is 8 µg/mL (≈ 22.5 µM).

CCCCCC/C=C\CCCCCC(=O)CC(=O)N[C@@H](C)C(=O)OC was tested. Which MIC (Bacillus subtilis) did it give?
The MIC was 16 µg/mL (≈ 45.3 µM).

And the MIC (Staphylococcus carnosus)?
The MIC was 8 µg/mL (≈ 22.6 µM).

What about the MIC (Escherichia coli) of the same compound?
Its MIC is 16 µg/mL (≈ 45.3 µM).

What about the MIC (Micrococcus luteus) of the same compound?
Its MIC is 16 µg/mL (≈ 45.3 µM).
